The structures appear in SMILES notation. Converted amounts (≈) assume the structure as drawn.

As a reminder, the inhibition is the relative decrease from the control value, in per cent. A low value points to little suppression. By bioavailability is commonly meant the share of a dose that reaches the circulation, judged against a reference dose that is usually intravenous. A high value points to much systemic uptake.

Data set [1] in a line: Kinetic solubility of the compound in pION buffer at pH 7.4 measured after 18 hrs. The note with it: read-out: Kinetic_solubility. The data set is classed as physicochemical.
In data set [2] the target is T1, Diacylglycerol O-acyltransferase 1 (Mus musculus) (UniProt Q9Z2A7).
T1 sequence (whole entry): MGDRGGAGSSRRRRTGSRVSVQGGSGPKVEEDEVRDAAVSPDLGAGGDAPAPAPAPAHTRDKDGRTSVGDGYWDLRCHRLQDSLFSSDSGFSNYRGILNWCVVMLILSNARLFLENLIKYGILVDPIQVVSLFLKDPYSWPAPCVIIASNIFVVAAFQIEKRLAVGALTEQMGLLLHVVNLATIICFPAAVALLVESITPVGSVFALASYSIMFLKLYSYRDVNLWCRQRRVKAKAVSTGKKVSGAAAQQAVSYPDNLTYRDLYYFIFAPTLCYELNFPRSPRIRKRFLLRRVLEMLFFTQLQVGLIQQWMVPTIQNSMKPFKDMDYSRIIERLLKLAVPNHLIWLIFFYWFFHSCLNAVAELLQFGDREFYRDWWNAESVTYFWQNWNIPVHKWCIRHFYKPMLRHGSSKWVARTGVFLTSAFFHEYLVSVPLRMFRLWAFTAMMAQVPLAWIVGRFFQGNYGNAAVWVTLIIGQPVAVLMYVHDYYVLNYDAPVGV
Description: Inhibition of DGAT1 in mouse C2C12 cells at 300 nM using [14C] oleic acid as substrate measured after 20 mins by phosphorimaging method relative to control. Format: cell-based.

Data set [3] can be described thus: Oral bioavailability in Sprague-Dawley rat at 2 mg/kg. The data set is classed as ADME, organism-based. The note with it: in vivo. The essentials: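 Male animals, n = 3 per species: C57BL/6J mouse at 2.2 mg/kg IV and 2.7 mg/kg PO; Sprague–Dawley rat at 1 mg/kg IV and 2 mg/kg PO; Beagle dog at 1.8 mg/kg IV and 5.3 mg/kg PO. Plasma clearance, Vss, IV half-life and oral %F were derived from the plasma profiles.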

Consider `CCC1(CC(=O)O)CCc2cc(-c3ccc(NC(=O)Nc4cccc(Cl)c4)cc3)ccc2C1=O` (configuration not stated), for which, in data set [1], the solubility kinetic at 18 h was found to be 101 µg/mL (≈ 212 µM). Regarding `O=C(O)CC1CCc2cc(-c3ccc(NC(=O)Nc4ccccc4)cc3)ccc2C1=O` (configuration not stated), the solubility kinetic at 18 h in data set [1] was found to be 58 µg/mL (≈ 140 µM).

For the compound `O=C(O)CC1(CC(F)(F)F)CCc2cc(-c3ccc(NC(=O)Nc4ccccc4)cc3)ccc2C1=O` (configuration not stated), the solubility kinetic at 18 h in data set [1] was determined as 30 µg/mL (≈ 60.4 µM). On the same count and under the same terms, the same measure for `CC1(CC(=O)O)CCc2cc(-c3ccc(NC(=O)Nc4ccccc4)cc3)ccc2C1=O` (configuration not stated): 54 µg/mL (≈ 126 µM); for `CC1(CC(=O)O)CCc2cc(-c3ccc(NC(=O)Nc4cccc(Cl)c4)cc3)ccc2C1=O` (configuration not stated): 75 µg/mL (≈ 162 µM).

Take `CC[C@@]1(CC(=O)O)CCc2cc(-c3ccc(NC(=O)Nc4ccc(Cl)cc4)cc3)ccc2C1=O`: the inhibition in data set [2] was 83%. Moreover, the solubility kinetic at 18 h in data set [1] came to 5 µg/mL (≈ 10.5 µM).

On to `CCC1(CC(=O)O)CCc2cc(-c3ccc(NC(=O)Nc4ccccc4)cc3)ccc2C1=O` (configuration not stated), for which the solubility kinetic at 18 h in data set [1] was found to be 34 µg/mL (≈ 76.8 µM).

`CCC1(CC(=O)O)CCc2cc(-c3ccc(NC(=O)Nc4ccc(Cl)cc4)cc3)ccc2C1=O` (racemic): the inhibition in data set [2] is 72%. The solubility kinetic at 18 h in data set [1] turned out to be 100 µg/mL (≈ 210 µM). For `CC[C@@]1(CC(=O)O)CCc2cc(-c3ccc(NC(=O)Nc4ccc(F)c(F)c4)cc3Cl)ccc2C1=O`, the bioavailability in data set [3] amounted to 51%. The solubility kinetic at 18 h in data set [1] is 125 µg/mL (≈ 244 µM).

`CCC1(CC(=O)O)CCc2cc(-c3ccc(NC(=O)Nc4ccccc4C(F)(F)F)cc3)ccc2C1=O` (configuration not stated): the solubility kinetic at 18 h in data set [1] came to 26 µg/mL (≈ 50.9 µM). Still for that read-out and setting: the same measure for `CCC1(CC(=O)O)CCc2cc(-c3ccc(NC(=O)Nc4cccc(F)c4)cc3)ccc2C1=O` (configuration not stated): 38 µg/mL (≈ 82.5 µM); for `CC1(CC(=O)O)CCc2cc(-c3ccc(NC(=O)Nc4cccc(F)c4)cc3)ccc2C1=O` (configuration not stated): 13 µg/mL (≈ 29.1 µM). The same measure, in the same setting: the value for `CCC1(CC(=O)O)CCc2cc(-c3ccc(NC(=O)Nc4ccc(C)cc4)cc3)ccc2C1=O` (configuration not stated) was 36 µg/mL (≈ 78.9 µM); that for `COc1cccc(NC(=O)Nc2ccc(-c3ccc4c(c3)CCC(C)(CC(=O)O)C4=O)cc2)c1` (configuration not stated) was 40 µg/mL (≈ 87.2 µM).

`CCC1(CC(=O)O)CCc2cc(-c3ccc(NC(=O)Nc4ccc(C(F)(F)F)cc4)cc3)ccc2C1=O` (configuration not stated): the solubility kinetic at 18 h in data set [1] was determined as 46 µg/mL (≈ 90.1 µM). The same measure, in the same setting: the value for `CCCC1(CC(=O)O)CCc2cc(-c3ccc(NC(=O)Nc4ccccc4)cc3)ccc2C1=O` (configuration not stated) was 74 µg/mL (≈ 162 µM). The compound `CC[C@]1(CC(=O)O)CCc2cc(-c3ccc(NC(=O)Nc4cccc(C(F)(F)F)c4)cc3)ccc2C1=O` displayed an inhibition in data set [2] of 27%. In addition, in data set [1], the solubility kinetic at 18 h was 88 µg/mL (≈ 172 µM). On to `Cc1cccc(NC(=O)Nc2ccc(-c3ccc4c(c3)CCC(C)(CC(=O)O)C4=O)cc2)c1` (configuration not stated), for which the solubility kinetic at 18 h in data set [1] was determined as 103 µg/mL (≈ 233 µM). On the same count and under the same terms, the same measure for `CC[C@]1(CC(=O)O)CCc2cc(-c3ccc(NC(=O)Nc4ccc(Cl)cc4)cc3)ccc2C1=O`: 0.4 µg/mL (≈ 0.839 µM). As for `O=C(O)C[C@]1(CC(F)(F)F)CCc2cc(-c3cnc(NC(=O)Nc4cccc(C(F)(F)F)c4)cn3)ccc2C1=O`, the bioavailability in data set [3] came out at 25%. Moreover, the solubility kinetic at 18 h in data set [1] was 56 µg/mL (≈ 98.9 µM).

The compound `CCC1(CC(=O)O)CCc2cc(-c3ccc(NC(=O)Nc4cccc(C(F)(F)F)c4)cc3)ccc2C1=O` (racemic) showed an inhibition in data set [2] of 62%. Moreover, the solubility kinetic at 18 h in data set [1] came out at 39 µg/mL (≈ 76.4 µM). As to `CC1(CC(=O)O)CCc2cc(-c3ccc(NC(=O)Nc4cccc(C(F)(F)F)c4)cc3)ccc2C1=O` (configuration not stated), the solubility kinetic at 18 h in data set [1] was found to be 72 µg/mL (≈ 145 µM). On the same count and under the same terms, the value for `CCC1(CC(=O)O)CCc2cc(-c3ccc(NC(=O)Nc4cccc(OC)c4)cc3)ccc2C1=O` (configuration not stated) was 6 µg/mL (≈ 12.7 µM).

On to `CC[C@@]1(CC(=O)O)CCc2cc(-c3ccc(NC(=O)Nc4cccc(C(F)(F)F)c4)cc3Cl)ccc2C1=O`, for which, in data set [3], the bioavailability turned out to be 23%. Further, the solubility kinetic at 18 h in data set [1] came out at 151 µg/mL (≈ 277 µM). Take `CCC1(CC(=O)O)CCc2cc(-c3ccc(NC(=O)Nc4cccc(C)c4)cc3)ccc2C1=O` (configuration not stated): the solubility kinetic at 18 h in data set [1] came out at 6 µg/mL (≈ 13.1 µM).

These data come from ChEMBL document CHEMBL4138301, “Discovery of Tetralones as Potent and Selective Inhibitors of Acyl-CoA:Diacylglycerol Acyltransferase 1” (ACS Med Chem Lett, 2018).
